Results pooled from the literature.
Compare with care: the assays were run in different laboratories.
Target: Inhibitor of nuclear factor kappa-B kinase subunit beta (IKBKB, Homo sapiens, UniProt O14920)
Residues used in one study (O14920 1-756): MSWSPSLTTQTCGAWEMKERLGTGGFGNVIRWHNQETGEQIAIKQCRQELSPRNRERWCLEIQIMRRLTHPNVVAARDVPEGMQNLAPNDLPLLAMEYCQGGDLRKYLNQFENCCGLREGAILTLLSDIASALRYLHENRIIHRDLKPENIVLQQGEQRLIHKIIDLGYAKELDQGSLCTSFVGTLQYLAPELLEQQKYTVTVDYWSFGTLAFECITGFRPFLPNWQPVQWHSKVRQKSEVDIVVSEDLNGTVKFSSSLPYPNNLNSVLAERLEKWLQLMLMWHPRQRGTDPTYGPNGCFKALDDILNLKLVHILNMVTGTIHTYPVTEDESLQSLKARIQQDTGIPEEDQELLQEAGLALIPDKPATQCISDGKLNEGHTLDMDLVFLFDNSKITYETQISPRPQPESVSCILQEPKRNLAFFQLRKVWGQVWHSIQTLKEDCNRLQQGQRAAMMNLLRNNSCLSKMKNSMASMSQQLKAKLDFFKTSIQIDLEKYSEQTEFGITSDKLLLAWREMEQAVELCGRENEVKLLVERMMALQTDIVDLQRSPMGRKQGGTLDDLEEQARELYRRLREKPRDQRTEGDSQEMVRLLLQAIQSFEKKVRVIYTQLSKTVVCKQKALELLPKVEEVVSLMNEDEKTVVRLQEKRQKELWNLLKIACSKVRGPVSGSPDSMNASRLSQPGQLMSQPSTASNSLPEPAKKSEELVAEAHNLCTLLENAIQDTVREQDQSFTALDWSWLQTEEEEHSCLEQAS

Compound | read-out | method | tested at | remaining binding
CCCCN(CCCC)C(=O)CN1C[C@H](c2cc(OC)c3c(c2)OCO3)[C@@H](C(=O)O)[C@@H]1CC(C)(C)CCC | cell-free assay | competition with immobilised ligand | 1 µM | 81.5%
O=C(c1ccc(Nc2ncc(Cl)c(-c3ccc(Cl)s3)n2)cc1)N1CCC(N2CCCC2)CC1 | binding | competition with immobilised ligand | 1 µM | 0.6%
CN(C)c1ncnc(-c2ccc3nc(Nc4cc(CN5CCN(C(=O)CC(F)(F)F)CC5)ccn4)[nH]c3c2)c1Cl | cell-free assay | competition with immobilised ligand | 1 µM | 80%
Cc1cnn2ncc(-c3ccnc(N(C)C)n3)c2c1 | binding | competition with immobilised ligand | 1 µM | 53%
CN(C)CC#Cc1ccc(OCCCc2sc(N3CCc4cccc(C(=O)Nc5nc6ccccc6s5)c4C3)nc2C(=O)O)c(F)c1 | cell-free assay | competition with immobilised ligand | 1 µM | 72%
COc1cnc(Nc2cccc(S(N)(=O)=O)c2)nc1N1CCN(c2ccccc2)CC1 | binding | competition with immobilised ligand | 1 µM | 94%
CC1CCCN1c1nccc(-c2cnn3ncccc23)n1 (stereo not shown) | binding | competition with immobilised ligand | 1 µM | 100%
C=CC(=O)N1CCC(C(=O)NCC(=O)N2CCN(c3nc(-c4cnc(N)nc4C(F)F)nc(N4CCOCC4)n3)CC2)CC1 | binding | competition with immobilised ligand | 1 µM | 73%
c1cncc(-c2cccc(Nc3nccc(NC4CCCCC4)n3)c2)c1 | binding | competition with immobilised ligand | 10 µM | 89%
CCCOc1ccc([C@H]2[C@H](C(=O)O)[C@@H](c3ccc4c(c3)OCO4)CN2CC(=O)Nc2c(CC)cccc2CC)cc1 | cell-free assay | competition with immobilised ligand | 1 µM | 77%
CN(C)c1nccc(-c2cnc3ncccn23)n1 | binding | competition with immobilised ligand | 1 µM | 67%
C[C@@H]1CN(c2ccc3ncc(-c4ccc5[nH]nc(C6CC6)c5c4)n3n2)C[C@H](C)O1 | binding | competition with immobilised ligand | 50 nM | 88%
CCN1CCN(Cc2ccc(C(=O)Nc3ccc(C)c(Oc4ccc5c(c4)CC(=O)N5)c3)cc2C(F)(F)F)CC1 | binding | competition with immobilised ligand | 1 µM | 100%
N[C@@H]1CCN(c2nccc(-c3cnn4ncccc34)n2)C1 | binding | competition with immobilised ligand | 1 µM | 100%
O=C(NCC1CCOCC1)c1n[nH]cc1NC(=O)c1c(F)cccc1F | binding | competition with immobilised ligand | 1 µM | 92%
CN(C)c1nccc(-c2cnn3ncccc23)n1 | binding | competition with immobilised ligand | 1 µM | 84%
CS(=O)(=O)c1cc(C2(NC(=O)c3cncc4c3cnn4-c3ccc(F)cc3)CC2)ccn1 | cell-free assay | competition with immobilised ligand | 1 µM | 100%
O=C(NCCCN1CCOCC1)c1ccc(Nc2ncc(Cl)c(-c3ccc(Cl)s3)n2)cc1 | binding | competition with immobilised ligand | 1 µM | 23%
CSc1cccnc1N1CCN(Cc2nc3ccccc3[nH]2)CC1 | cell-free assay | competition with immobilised ligand | 1 µM | 86%
Cc1cnc(Nc2ccc(C(=O)N3CCC(N4CCCC4)CC3)cc2)nc1-c1cc2ccccc2s1 | binding | competition with immobilised ligand | 1 µM | 0%
COc1ncc2cc3ccccc3nc2c1C#N | cell-free assay | competition with immobilised ligand | 5 µM | 96%
C[C@H]1CCN(c2nccc(-c3cnn4ncccc34)n2)C1 | binding | competition with immobilised ligand | 1 µM | 64%
CNCc1ccccc1-c1csc([C@H](C)Nc2nc(C)nc3cc(OC)c(OC)cc23)c1 | cell-free assay | competition with immobilised ligand | 1 µM | 83%
CN(c1nccc(-c2cnn3ncccc23)n1)C1CC1 | binding |  | 1 µM | 100%
O=C(O)c1cc(-c2ccc(C3CCNCC3)cc2)c2ccc(-c3ccc(C(F)(F)F)cc3)cc2c1 | cell-free assay | competition with immobilised ligand | 1 µM | 100%
